Test results from ChEMBL document CHEMBL5532745, “Enzymatic Synthesis of Austroeupatol Esters with Enhanced Antiprotozoal Activity” (ACS Med Chem Lett, 2024).

Experiments:
[1] = test system: Leishmania infantum; experiment: Antiprotozoal activity against Leishmania infantum MHOM/BR/2002/LPC-RPV promastigotes assessed as growth inhibition at 25 uM incubated for 5 days relative to control; assay type: functional; details: 120 h, time 5 day, read-out: GI
[2] = test system: Trypanosoma cruzi; experiment: Antiprotozoal activity against Trypanosoma cruzi epimastigotes assessed as growth inhibition at 25 uM incubated for 5 days relative to control; assay type: functional; details: 120 h, time 5 day, read-out: GI
[3] = test system: Trypanosoma cruzi; experiment: Antiprotozoal activity against Trypanosoma cruzi Tulahuen strain amastigotes expressing Escherichia coli beta-galactosidase cultured in Vero cells assessed as growth inhibition at 10 uM incubated for 5 days relative to control; assay type: functional; details: 120 h, time 5 day, read-out: GI
Outline: (§1)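 Vero cells infected with trypomastigotes carrying β-galactosidase; intracellular parasites exposed to compounds, growth inhibition read spectrophotometrically.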

[4] = test system: Trypanosoma cruzi; experiment: Antiprotozoal activity against Trypanosoma cruzi Tulahuen strain amastigotes expressing Escherichia coli beta-galactosidase cultured in Vero cells assessed as growth inhibition incubated for 5 days; assay type: functional, organism-based; details: 120 h; outline: as §1
[5] = Cytotoxicity against African green monkey Vero cells incubated for 48 hrs by MTT assay; assay type: toxicity, cell-based; details: chlorocebus sabaeus
Outline: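 Uninfected Vero cells exposed to compounds; viability read by MTT assay to estimate cytotoxicity for selectivity assessment.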

[6] = test system: Leishmania infantum; experiment: Antiprotozoal activity against Leishmania infantum MHOM/BR/2002/LPC-RPV promastigotes assessed as growth inhibition at 25 uM incubated for 5 days; assay type: functional, organism-based

Compound: C=C1CC[C@@H]2[C@H](COC(=O)CCc3c[nH]c4ccccc34)[C@H](O)[C@H](O)C[C@@]2(C)[C@@H]1CCc1ccoc1
- inhibition of growth at 25 µM [1]: 91.5%
- inhibition of growth at 25 µM [2]: 64.3%
- inhibition of growth at 10 µM [3]: 98.7%
- IC50 [4]: 2.26 µM
- CC50 at 48 h [5]: < 10 µM

Compound: C=C1CC[C@@H]2[C@H](COC(=O)CCCCCCCCCCC)[C@H](OC(=O)CCCCCCCCCCC)[C@H](O)C[C@@]2(C)[C@@H]1CCc1ccoc1
- inhibition of growth at 25 µM [1]: 2.4%
- inhibition of growth at 25 µM [2]: 46.8%
- inhibition of growth at 10 µM [3]: 4.73%

Compound: C=C1CC[C@@H]2[C@H](COC(=O)CCCC[C@@H]3CCSS3)[C@H](O)[C@H](O)C[C@@]2(C)[C@@H]1CCc1ccoc1
- inhibition of growth at 25 µM [1]: 47.7%
- inhibition of growth at 25 µM [2]: 58.5%
- inhibition of growth at 10 µM [3]: 95.2%
- IC50 [4]: 2.06 µM
- CC50 at 48 h [5]: < 10 µM

Compound: C=C1CC[C@@H]2[C@H](CO)[C@H](O)[C@H](O)C[C@@]2(C)[C@@H]1CCc1ccoc1
- inhibition of growth at 25 µM [1]: 0%
- inhibition of growth at 25 µM [2]: 24.9%
- inhibition of growth at 10 µM [3]: 28%
- IC50 [4]: > 15 µM
- CC50 at 48 h [5]: 85.4 µM

Compound: C=C1CC[C@@H]2[C@H](COC(C)=O)[C@H](O)[C@H](O)C[C@@]2(C)[C@@H]1CCc1ccoc1
- inhibition of growth at 25 µM [1]: 15.7%
- inhibition of growth at 25 µM [2]: 21.6%
- inhibition of growth at 10 µM [3]: 22.7%

Compound: C=C1CC[C@@H]2[C@H](COC(=O)CCCCCCCCCCCCCCC)[C@H](O)[C@H](O)C[C@@]2(C)[C@@H]1CCc1ccoc1
- inhibition of growth at 25 µM [1]: 0%
- inhibition of growth at 25 µM [2]: 24.9%
- inhibition of growth at 10 µM [3]: 2.98%

Compound: C=C1CC[C@@H]2[C@H](COC(=O)CCCCCCCCCCC)[C@H](O)[C@H](O)C[C@@]2(C)[C@@H]1CCc1ccoc1
- inhibition of growth at 25 µM [1]: 29.1%
- inhibition of growth at 25 µM [2]: 69.7%
- inhibition of growth at 10 µM [3]: 12.5%

Compound: C=C1CC[C@@H]2[C@H](COC(=O)CCCCCCCCCCCCCCC)[C@H](OC(=O)CCCCCCCCCCCCCCC)[C@H](O)C[C@@]2(C)[C@@H]1CCc1ccoc1
- inhibition of growth at 25 µM [1]: 0%
- inhibition of growth at 25 µM [2]: 31.8%
- inhibition of growth at 10 µM [3]: 2.06%

Compound: C=C1CC[C@@H]2[C@H](COC(=O)CCCC)[C@H](O)[C@H](O)C[C@@]2(C)[C@@H]1CCc1ccoc1
- inhibition of growth at 25 µM [1]: 94.1%
- inhibition of growth at 25 µM [2]: 93.5%
- inhibition of growth at 10 µM [3]: 99.1%
- IC50 [4]: 8.5 µM
- CC50 at 48 h [5]: 19.3 µM

Compound: C=C1CC[C@@H]2[C@H](COC(=O)CCCCCCC)[C@H](OC(=O)CCCCCCC)[C@H](O)C[C@@]2(C)[C@@H]1CCc1ccoc1
- inhibition of growth at 25 µM [1]: 16.4%
- inhibition of growth at 25 µM [2]: 27.4%
- inhibition of growth at 10 µM [3]: 9.79%

Compound: C=C1CC[C@@H]2[C@H](COC(=O)CCCCCCC)[C@H](O)[C@H](O)C[C@@]2(C)[C@@H]1CCc1ccoc1
- inhibition of growth at 25 µM [1]: 57.1%
- inhibition of growth at 25 µM [2]: 99.5%
- inhibition of growth at 10 µM [3]: 100%
- IC50 [4]: 7.03 µM
- CC50 at 48 h [5]: 18.1 µM

Compound: O=C(Cn1ccnc1[N+](=O)[O-])NCc1ccccc1 [BENZNIDAZOLE]
- IC50 [4]: 0.94 µM
- CC50 at 48 h [5]: > 384 µM

Compound: MEGLUMINE ANTIMONATE
- IC50 [6]: 20 µM
